Assay results from ChEMBL document CHEMBL3600304, “Gageopeptins A and B, new inhibitors of zoospore motility of the phytopathogen Phytophthora capsici from a marine-derived bacterium Bacillus sp. 109GGC020” (Bioorg Med Chem Lett, 2015).
In brackets after ≈: the same amount, converted by molar mass. Activity calls are given as the source filed them. The calls are words filed in the database; no cut-off is given here. Where a SMILES comes first, the peptide text is derived from it.

Experiments:
Phytophthora capsici [1] = assay: Inhibition of Phytophthora capsici zoospore motility at 5 ug/ml by homogeneous solution method; assay type: functional, organism-based; conditions: TDE = time-dependent effect
Phytophthora capsici [2] = assay: Inhibition of Phytophthora capsici zoospore motility after 15 to 60 mins by homogeneous solution method; assay type: functional, organism-based
Phytophthora capsici [3] = assay: Inhibition of Phytophthora capsici zoospore motility at 500 ug/ml after 15 to 60 mins by homogeneous solution method; assay type: functional, organism-based
Phytophthora capsici [4] = assay: Induction of Phytophthora capsici zoospore lytic activity at 500 ug/ml after 5 to 60 mins by homogeneous solution method; assay type: functional, organism-based
Rhizoctonia solani = assay: Antifungal activity against Rhizoctonia solani by broth dilution assay; assay type: functional
In short: (§1)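 Broth dilution assay for the minimum growth-inhibitory concentration against Gram-positive and Gram-negative bacteria and fungi. Each organism was cultured under its own growth conditions.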

Colletotrichum acutatum = assay: Antifungal activity against Colletotrichum acutatum by broth dilution assay; assay type: functional; in short: as §1
Botrytis cinerea = assay: Antifungal activity against Botrytis cinerea by broth dilution assay; assay type: functional; in short: as §1
Staphylococcus aureus = assay: Antibacterial activity against Staphylococcus aureus by broth dilution assay; assay type: functional; in short: as §1
Bacillus subtilis = assay: Antibacterial activity against Bacillus subtilis by broth dilution assay; assay type: functional; in short: as §1
Salmonella typhi = assay: Antibacterial activity against Salmonella typhi by broth dilution assay; assay type: functional, Salmonella enterica subsp. enterica serovar Typhi; conditions: Salmonella enterica
In short: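 Broth dilution test giving the minimum concentration that inhibits growth, run against Gram-positive and Gram-negative bacteria. Growth conditions were kept specific to each organism during culture.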

Pseudomonas aeruginosa = assay: Antibacterial activity against Pseudomonas aeruginosa by broth dilution assay; assay type: functional; in short: as §1
Phytophthora capsici [5] = assay: Inhibition of Phytophthora capsici zoospore motility at 1 ug/ml after 15 to 60 mins by homogeneous solution method; assay type: functional, organism-based
Phytophthora capsici [6] = assay: Induction of Phytophthora capsici zoospore lytic activity at 1 ug/ml after 5 to 60 mins by homogeneous solution method; assay type: functional, organism-based
Phytophthora capsici [7] = assay: Induction of Phytophthora capsici zoospore lytic activity at 10 ug/ml after 60 mins by homogeneous solution method; assay type: functional, organism-based
Phytophthora capsici [8] = assay: Induction of Phytophthora capsici zoospore lytic activity at 50 ug/ml after 30 mins by homogeneous solution method; assay type: functional, organism-based

SMILES	inhibition (Phytophthora capsici [1])	IC50 (Phytophthora capsici [2]) [µg/mL]	inhibition (Phytophthora capsici [2])	inhibition (Phytophthora capsici [3])	Activity (Phytophthora capsici [4])	MIC (Rhizoctonia solani) [µg/mL]	MIC (Colletotrichum acutatum) [µg/mL]	MIC (Botrytis cinerea) [µg/mL]	MIC (Staphylococcus aureus) [µg/mL]	MIC (Bacillus subtilis) [µg/mL]	MIC (Salmonella typhi) [µg/mL]	MIC (Pseudomonas aeruginosa) [µg/mL]	inhibition (Phytophthora capsici [5])	Activity (Phytophthora capsici [6])	Activity (Phytophthora capsici [7])	Activity (Phytophthora capsici [8])
CCC(C)CCCCCCCCCC[C@@H]1CC(=O)N[C@@H](CCC(=O)O)C(=O)N[C@@H](C(C)C)C(=O)N[C@@H](CC(C)C)C(=O)N[C@@H](C)C(=O)N[C@@H](CC(=O)O)C(=O)N[C@@H](CC(C)C)C(=O)N[C@@H](CC(C)C)C(=O)O1 (stereo partly drawn) (HELM PEPTIDE1{E.V.L.A.D.L.L}|CHEM1{[CCC(C)CCCCCCCCCC[C@H](CC(=O)[*:1])O[*:2]]}$PEPTIDE1,CHEM1,1:R1-1:R1|PEPTIDE1,CHEM1,7:R2-1:R2$$$V2.0)	tde	400 (≈ 391 µM)	Dose-dependent effect	Active	inactive	8 (≈ 7.83 µM)	8 (≈ 7.83 µM)	8 (≈ 7.83 µM)	16 (≈ 15.7 µM)	32 (≈ 31.3 µM)	32 (≈ 31.3 µM)	16 (≈ 15.7 µM)	–	–	–	–
CC[C@H]1OC(=O)[C@H](C)[C@@H](O[C@H]2C[C@@](C)(OC)[C@@H](O)[C@H](C)O2)[C@H](C)[C@@H](O[C@@H]2O[C@H](C)C[C@H](N(C)C)[C@H]2O)[C@](C)(O)C[C@@H](C)CN(C)[C@H](C)[C@@H](O)[C@]1(C)O [AZITHROMYCIN]	–	–	–	–	–	–	–	–	2 (≈ 2.67 µM)	2 (≈ 2.67 µM)	2 (≈ 2.67 µM)	2 (≈ 2.67 µM)	–	–	–	–
C[C@@H]1[C@H](O)[C@@H](C)/C=C/C=C/C=C/C=C/C=C/C=C/C=C/[C@H](O[C@@H]2O[C@H](C)[C@@H](O)[C@H](N)[C@@H]2O)C[C@@H]2O[C@](O)(C[C@@H](O)C[C@@H](O)[C@H](O)CC[C@@H](O)C[C@@H](O)CC(=O)O[C@H]1C)C[C@H](O)[C@H]2C(=O)O [AMPHOTERICIN B]	–	–	–	–	–	1 (≈ 1.08 µM)	1 (≈ 1.08 µM)	1 (≈ 1.08 µM)	–	–	–	–	–	–	–	–
CCC(C)CC(C)CCCCCCCC[C@@H]1CC(=O)N[C@@H](CCC(=O)O)C(=O)N[C@@H](C(C)C)C(=O)N[C@@H](CC(C)C)C(=O)N[C@@H](C)C(=O)N[C@@H](CC(=O)O)C(=O)N[C@@H](CC(C)C)C(=O)N[C@@H](CC(C)C)C(=O)O1 (stereo partly drawn) (HELM PEPTIDE1{E.V.L.A.D.L.L}|CHEM1{[CCC(C)CC(C)CCCCCCCC[C@H](CC(=O)[*:1])O[*:2]]}$PEPTIDE1,CHEM1,1:R1-1:R1|PEPTIDE1,CHEM1,7:R2-1:R2$$$V2.0)	tde	1 (≈ 0.965 µM)	Dose-dependent effect	–	–	4 (≈ 3.86 µM)	8 (≈ 7.72 µM)	4 (≈ 3.86 µM)	16 (≈ 15.4 µM)	16 (≈ 15.4 µM)	16 (≈ 15.4 µM)	16 (≈ 15.4 µM)	Active	Active	Active	Active
